Assays:
[1] = reference compounds of the solubility assay; cited from earlier work
[2] = Metabolic stability in human liver microsomes; format: in vitro ADME
Method in brief: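 Test compound (10 μM) preincubated 5 min at 37 °C with HLM (1 mg/mL) in 0.1 M phosphate buffer pH 7.4, then started with 2 mM NADPH under shaking at 37 °C. Samples at 0, 10, 20, 40 and 60 min quenched in cold acetonitrile with labetalol internal standard and centrifuged. Unchanged substrate and metabolites tracked; t1/2 and CLint from kinetic analysis.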

| Structure (SMILES) | equilibrium solubility of reference compounds [1] [µM] | intrinsic clearance ([2]; HLM, kinetic analysis in WebMetabase) [μL/min∗ mgprot] | half-life at 10 μM ([2]; human, liver microsomes, pH 7.4) [h] |
| --- | --- | --- | --- |
| C[C@H]1O[C@@H](O[C@H]2[C@@H](O)C[C@H](O[C@H]3[C@@H](O)C[C@H](O[C@H]4CC[C@@]5(C)[C@H](CC[C@@H]6[C@@H]5C[C@@H](O)[C@]5(C)[C@@H](C7=CC(=O)OC7)CC[C@]65O)C4)O[C@@H]3C)O[C@@H]2C)C[C@H](O)[C@@H]1O [Digossin] | 84.0 | – | – |
| Cc1cc(-c2ccccc2)nc2nc(C(=O)Nc3ccccc3C(N)=O)nn12 [Compound 23] | – | 4.18 | 2.77 |

Source: paper PMC7561591 (European Journal of Medicinal Chemistry, 2020)
